Sampled rows, rich in hits. Any-hit rate of the full collection: about 2%.
CDK5 p35 inh – inhibitors of human CDK5/p35 kinase, primary screen, biochemical, single concentration; Recombinant CDK5/p35, ADP-Glo luminescence, 60 min; inhibition, % at 10 µM; 330,000 tested, 0.01% active;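 active means highest replicate inhibition of at least 50% and at least 75% of replicates reaching 50%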;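 further: plate controls were DMSO neutral control for no effect and GW8510 at 10 µM for full effect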
CAL PDZ FP-1 – untagged CAL PDZ binding inhibitors, primary screen, biochemical, fluorescence polarization, HTS. Golgi-associated PDZ and coiled-coil motif-containing protein (Homo sapiens), Q9HD26. purified CAL PDZ, TMR-peptide fluorescence polarization, 1 h. inhibition, % at 24.9 µM. 300,000 tested, 0.92% active. AID 602252, 2012;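 active means mean inhibition of at least 30% with at least half of replicates also reaching 30%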;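 further: 0% = DMSO neutral control and 100% = excess unlabeled competitor peptide PRC23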
S100A4 MyoIIA – inhibitors of S100A4-myosin IIA peptide binding, primary screen, biochemical, fluorescence polarization, TAMRA-MyoIIA peptide; Protein S100-A4 (Homo sapiens), P26447; inhibition, % at 10.7 µM; 360,000 tested, 0.14% active; AID 652163, 2013;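 active means mean inhibition of at least 70% across replicates, with every replicate also reaching that level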
Target sequence (P26447 whole entry, looked up): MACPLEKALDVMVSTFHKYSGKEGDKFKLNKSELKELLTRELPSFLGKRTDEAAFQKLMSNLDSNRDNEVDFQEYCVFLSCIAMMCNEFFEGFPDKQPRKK
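Test system: S100A4 monomer protein; Medium: HEPES pH 7.2 with CaCl2, KCl, NaCl, DTT, Triton; Probe or stimulus: TAMRA-labelled myosin IIA heavy-chain peptide probe, 5 nM; Doses: one dose per compound; Times: polarization read 5 min after assay mix addition, stable 5–60 min; Benchmarks: neutral control DMSO, positive control TFP.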
C2C12 statin – suppressors of statin myotoxicity in C2C12 myotubes, primary screen, cell-based, single point, plate reader; AID 602340, 2012; 330,000 tested, 0.78% active; C2C12 myotubes + simvastatin, ATP luminescence, 48 h; scaled: DMSO 0, geranylgeraniol control 100; rescue of ATP level, % at 7.49 µM;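 active means mean ATP rescue above about 67%, or every replicate alone reaching that limit, limit read from the data, passing the limit was not always enough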;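 further: myotubes were challenged with 10 µM simvastatin during compound exposure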
CAL PDZ FP-2 – CAL PDZ peptide-binding inhibitors, primary screen, biochemical, fluorescence polarization, Cer-tagged CAL PDZ, HTS. Golgi-associated PDZ and coiled-coil motif-containing protein (Homo sapiens), Q9HD26. purified CAL PDZ, TMR-peptide fluorescence polarization, 1 h. inhibition, % at 20 µM. 330,000 tested, 0.02% active. AID 504414, 2011;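 active means highest replicate inhibition of at least 40%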;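 further: plate controls were DMSO neutral control wells for no effect and unlabeled competitor peptide control wells for full effect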
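System: purified tagged CAL PDZ domain construct (CerCALP). Schedule: 1 h incubation at room temperature before polarization reading. Medium: 25 mM sodium phosphate pH 7.4, 150 mM NaCl, TCEP, IgG, Thesit. Read-out: percent inhibition from loss of millipolarization. Measured by: FP readout, S and P plane fluorescence. Probe or stimulus: fluorescent TMR peptide probe.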
dFosB act-1 – activators of delta FosB homodimer, primary screen, biochemical, fluorescence polarization, TAMRA-CDK5 oligo, single point; purified delta FosB; percent of positive-control signal above neutral wells; Protein FosB (Mus musculus), P13346; AID 493131, 2011; 340,000 tested, 0.99% active; activation, % at 25 µM;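 active means mean activation above about 17%, with every replicate also reaching it, limit read from the data, passing the limit was not always enough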
Target sequence (P13346 whole entry, looked up): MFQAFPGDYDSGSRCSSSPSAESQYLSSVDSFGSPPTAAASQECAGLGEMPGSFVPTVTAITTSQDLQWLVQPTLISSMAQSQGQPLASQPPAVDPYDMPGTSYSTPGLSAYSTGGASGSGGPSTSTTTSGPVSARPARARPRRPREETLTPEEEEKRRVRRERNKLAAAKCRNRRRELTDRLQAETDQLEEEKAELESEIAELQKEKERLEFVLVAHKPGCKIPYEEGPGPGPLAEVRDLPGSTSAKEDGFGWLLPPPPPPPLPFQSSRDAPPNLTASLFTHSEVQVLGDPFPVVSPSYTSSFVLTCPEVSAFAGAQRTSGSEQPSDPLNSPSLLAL
dFosB act-2 – activators of mouse delta FosB DNA binding, confirmation, biochemical, fluorescence polarization, TAMRA-CDK5 oligo, cherry-picked samples; shares compounds with dFosB act-1; purified delta FosB; normalised: neutral wells 0, positive control 100; activation, % at 24.9 µM; 2,400 tested, under 10 active;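 active means highest replicate activation at or above 34% and every replicate reaching that threshold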;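 further: higher polarization means more probe DNA bound by delta FosB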
Starred values were filed as active, the others as inactive.

O=C(COC(=O)c1cc(Br)ccc1O)Nc1ccc2c(c1)OCO2 was read as CDK5 p35 inh 1, CAL PDZ FP-1 -2, S100A4 MyoIIA -4, C2C12 statin 20, CAL PDZ FP-2 0, dFosB act-1 43* and dFosB act-2 -2.
Screening O=C(COc1ncnc2ccccc12)Nc1cc([N+](=O)[O-])ccc1Cl returned CDK5 p35 inh -5, CAL PDZ FP-1 -2, S100A4 MyoIIA 1, C2C12 statin 6, CAL PDZ FP-2 0, dFosB act-1 21* and dFosB act-2 -1.
Screening COc1ccc(NC(=O)Cn2nnc(C(=O)Nc3ccc(F)c(Cl)c3)c2N)cc1OC returned CDK5 p35 inh 1, CAL PDZ FP-1 -4, S100A4 MyoIIA -1, C2C12 statin -7, CAL PDZ FP-2 -3, dFosB act-1 23* and dFosB act-2 3.
Screening Cc1cc(C)cc(NC(=O)Cn2nnc(C(=O)NCc3ccccc3Cl)c2N)c1 returned CDK5 p35 inh -7, CAL PDZ FP-1 -1, S100A4 MyoIIA -6, C2C12 statin -1, CAL PDZ FP-2 0, dFosB act-1 41* and dFosB act-2 0.
For COc1ccc(CC(=O)Nc2nnc(-c3cccc([N+](=O)[O-])c3)s2)cc1 the results were CDK5 p35 inh 0, S100A4 MyoIIA -1, C2C12 statin 6, CAL PDZ FP-2 -1, dFosB act-1 22* and dFosB act-2 1.
Screening O=c1[nH]cnc2c1sc1nc(C(F)F)cc(-c3ccccc3)c12 returned CDK5 p35 inh 0, CAL PDZ FP-1 -4, S100A4 MyoIIA 0, C2C12 statin 5, CAL PDZ FP-2 0, dFosB act-1 32* and dFosB act-2 4.
Screening COc1ccc(COCC(O)CN2CCOCC2)cc1OC (stereo not given) returned CDK5 p35 inh 1, CAL PDZ FP-1 0, C2C12 statin 14, CAL PDZ FP-2 1 and dFosB act-1 -2.
`COc1cccc(NC(=O)COc2ccc3c(c2)CCC3)c1` gave CDK5 p35 inh 0, S100A4 MyoIIA 0, CAL PDZ FP-2 -1 and dFosB act-1 -10.
Screening Cc1ccc(/C=N\NC(=O)Cc2noc3ccccc23)cc1 returned CDK5 p35 inh 0, CAL PDZ FP-1 -3, S100A4 MyoIIA -7, C2C12 statin -10, dFosB act-1 22* and dFosB act-2 inconclusive.
For Cc1ccc(C)c(Cn2c(=O)n(-c3ccc(CC(=O)NCc4ccco4)cc3)c(=O)c3sccc32)c1 the results were CDK5 p35 inh -1, CAL PDZ FP-1 -14, S100A4 MyoIIA -2, C2C12 statin -17, CAL PDZ FP-2 -1, dFosB act-1 30* and dFosB act-2 -1.
`CCO[C@@H]1OC(C(=O)N2CCN(Cc3ccccc3)CC2)=C[C@H](c2ccc(Br)cc2)[C@H]1CCCO` gave CDK5 p35 inh 0, CAL PDZ FP-1 -5, C2C12 statin 2, CAL PDZ FP-2 -1 and dFosB act-1 -8.
`COc1ccc(NC(=O)n2ncc3c(C)cccc32)cc1OC` gave CDK5 p35 inh 2, CAL PDZ FP-1 1, S100A4 MyoIIA 25, C2C12 statin 4, CAL PDZ FP-2 0 and dFosB act-1 -3.
Screening NC(=O)c1sc2nc3c(c(-c4cccnc4)c2c1N)CCC3 returned CDK5 p35 inh 3, CAL PDZ FP-1 -2, C2C12 statin 16, CAL PDZ FP-2 -3 and dFosB act-1 0.
`CC(C)c1ccc(NC(=O)[C@H](NC(=O)[C@@H]2Cc3ccccc3CN2)c2ccccc2)cc1` gave CDK5 p35 inh 2, CAL PDZ FP-1 0, S100A4 MyoIIA -15, CAL PDZ FP-2 -4, dFosB act-1 57* and dFosB act-2 5.
Screening O=[N+]([O-])c1ccc(/C=N/Nc2nc(NCc3ccccc3)nc(N3CCOCC3)n2)cc1 returned CDK5 p35 inh -1, CAL PDZ FP-1 -2, S100A4 MyoIIA 6, CAL PDZ FP-2 -5, dFosB act-1 27* and dFosB act-2 2.
For NS(=O)(=O)c1ccc(CCNC(=O)Cc2ccc(S(=O)(=O)N3CCOCC3)s2)cc1 the results were CDK5 p35 inh -1, CAL PDZ FP-1 9, S100A4 MyoIIA 0, C2C12 statin 16, CAL PDZ FP-2 0 and dFosB act-1 -2.
For Cn1nnc(NC(=S)NC(=O)c2ccc(-c3ccc(Br)cc3)o2)n1 the results were CDK5 p35 inh 1, CAL PDZ FP-1 -1, S100A4 MyoIIA 10, CAL PDZ FP-2 1, dFosB act-1 33* and dFosB act-2 1.
`CCCNC(=O)Nc1ccc2c(c1)OC[C@H](C)N(C(=O)C1CC1)C[C@H](C)[C@H](OC)CN(C)C2=O` gave S100A4 MyoIIA 4 and C2C12 statin 7.
Screening Nc1nc(SCC(=O)Nc2ccc(C(F)(F)F)cc2)[nH]c(=O)c1NC(=O)c1ccc(F)c(F)c1 returned CDK5 p35 inh 1, CAL PDZ FP-1 0, S100A4 MyoIIA -4, C2C12 statin 4, CAL PDZ FP-2 -3, dFosB act-1 50* and dFosB act-2 -1.
For COc1cc(/C=C/c2nc(N)nc(-c3ccccc3O)n2)cc(OC)c1OC the results were CDK5 p35 inh -3, CAL PDZ FP-1 0, C2C12 statin -9, CAL PDZ FP-2 -2, dFosB act-1 34* and dFosB act-2 3.
Screening C[C@H]1CN([C@@H](C)CO)C(=O)Cc2cc(NS(=O)(=O)c3ccc(Cl)cc3)ccc2O[C@H]1CN(C)Cc1ccc(Cl)c(Cl)c1 returned S100A4 MyoIIA 25 and C2C12 statin 29.
`CC(C)c1nc(CNC(=O)CC2C(=O)NCCN2Cc2ccc(F)cc2Cl)cs1` (stereo not given) gave CDK5 p35 inh -4, S100A4 MyoIIA -4, C2C12 statin -4, CAL PDZ FP-2 -2 and dFosB act-1 -5.
For COc1ccc(S(=O)(=O)Nc2ccc(N(C)C(C)=O)cc2)cc1 the results were CDK5 p35 inh -2, CAL PDZ FP-1 -4, C2C12 statin 5, CAL PDZ FP-2 -2 and dFosB act-1 1.

Compound activity (PubChem)
